Test results reported in paper PMC7657097 (Medical Mycology, 2020).
≈ marks a conversion by molar mass, not a printed value. Read-outs that look alike come from different tables or passages of the source.

Tests used:
[1] = system: primary human nasal epithelial cells; assay: Cytotoxicity test; type: cell-based; conditions: 5 μM peptide, 3 hours at 37°C, WST-1
Outline: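 Primary human nasal epithelial cells were grown to confluency in bronchial epithelial cell medium. Cells were exposed to peptide, then washed three times with PBS. Viability was measured colorimetrically with WST-1 (10% v/v in cell medium). Controls were no peptide (100% viability) and 70% ethanol (total loss of viability). Runs were in triplicate, and treated wells were compared with no-peptide wells by two-tailed paired Student t test.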

A. fumigatus [2] = assay: Metabolic assay; type: cell-based, Aspergillus fumigatus; conditions: for inhibition of metabolic activity: A. fumigatus strains Af293, CEA10 and DTO342-B2, 1 μM peptide, initial experiments, results not shown
Outline: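 A. fumigatus grown 4 days on PDA at 37°C; conidia scraped into saline with 0.002% Tween 20 and counted by haemocytometer. Each well held 5 × 10³ conidia, glucose (final 2%), resazurin and water-diluted peptide. Controls lacked peptide or cells; edge wells held water. Absorbance at 570 nm, corrected for the no-cell control, read repeatedly. Initial strain set tested in duplicate.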

A. fumigatus [3] = conditions: EUCAST, ref [27], cited from earlier work

In the case of CCO [EtOH, ethanol], the “cell viability, Average (%)” value ([1]; no peptide = 100% viability, in triplo) is reported as 17.5% and the “cytotoxic effect vs no peptide” value ([1]; two-tailed paired Student t test) is reported as “increased cytotoxic activity”.

With “RRWVQRWIRRWRKVAAARRWVQRWIRRWRPKV-NH2 [CR173]” the “inhibition of metabolic activity” value (A. fumigatus [2]) was “inhibited the metabolic activity strongly”.

In the case of C[C@@H](c1ncncc1F)[C@](O)(Cn1cncn1)c1ccc(F)cc1F [VRC, voriconazole], the MIC (A. fumigatus [3]; A. fumigatus DTO 326-I1) is given as 2 µg/mL (≈ 5.73 µM) and the MIC (A. fumigatus [3]; A. fumigatus DTO 327-A8) is given as “Human ICU patient; Resistant to ITC (>16), POS (0.25), VRC (>16) mg/l”.

In the case of “LLGDFFRKSKEKIGKEFKRIVQRIKDFLRNLVPRTES-NH2 [LL-37]”, the “concentration at which metabolic activity is inhibited” value (A. fumigatus [2]; azole-resistant A. fumigatus strains DTO 327-A8 and 326-I1, tested at 1 and 5 μM, 0.125×MM, 105 μM resazurin, 37°C, 27 h, two experiments) is reported as “did not inhibit metabolic activity”.

With APKAMRRWVQRWIRRWRPKVLQKNNYL-NH2 [CR183] the “inhibition of metabolic activity” value (A. fumigatus [2]) was “inhibited the metabolic activity strongly”.

In the case of CCC(C)n1ncn(-c2ccc(N3CCN(c4ccc(OCC5COC(Cn6cncn6)(c6ccc(Cl)cc6Cl)O5)cc4)CC3)cc2)c1=O (stereo not drawn) [ITC, itraconazole], the MIC (A. fumigatus [3]; A. fumigatus DTO 326-I1) is given as “Human patient from hematology; Resistant to ITC (>16), POS (1), Intermediate for VRC (2) mg/l” and the MIC (A. fumigatus [3]; A. fumigatus DTO 327-A8) is given as “Human ICU patient; Resistant to ITC (>16), POS (0.25), VRC (>16) mg/l”.
